From PubChem BioAssay
LEDGF integ inh – blockers of LEDGF/p75-dependent integrase strand transfer – biochemical, TR-FRET, high throughput, primary screen; TR-FRET IN-LEDGF/p75 DNA integration, Eu/Cy5; hit rate 0.64% among 370,000; inhibition, % at 3.7 µM; AID 743269, 2014;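 active means inhibition above the screen-wide mean plus 3 SD, cut at about 13% in these data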;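 further: signal is the Cy5 over europium emission ratio at 671 and 618 nm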
Rin1 Abl inh – inhibitors of Rin1-Abl protein binding, primary screen, biochemical, TR-FRET; hit rate 0.4% among 360,000; AID 588664, 2011; Tyrosine-protein kinase ABL1 (Homo sapiens) + Ras and Rab interactor 1 (Homo sapiens), …; inhibition, % at 7.35 µM; in the data active means inhibition above about 5%, passing the limit was not always enough
TDP2 inh – human TDP2 enzyme inhibitors, primary screen, biochemical, epi absorbance, recombinant enzyme. T5PNP hydrolysis, p-nitrophenol absorbance 415 nm. inhibition, % at 12.8 µM. hit rate 0.34% among 370,000;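 active means inhibition above the mean of all tested compounds plus 3 SD, set per campaign, cut at about 25% in these data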
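Read-out basis: percent inhibition. System: recombinant human TDP2. Buffer or medium: Mg2+-containing Tris-HCl buffer, pH 7.5. Repeats: single replicate. Timing: reaction 2 h, 37 °C. Benchmarks: high control without enzyme, low control DMSO plus TDP2. Probe or stimulus: 5 mM T5PNP. Doses: 12.8 µM only. Measured by: epi absorbance of p-nitrophenol freed from T5PNP by hydrolysis.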
UHRF1 MBD2 ctr – UHRF1 methylated DNA binding inhibitors, primary screen, counter-screen for MBD2 inhibitor project, biochemical, TR-FRET, human UHRF1, single concentration; hit rate 0.75% among 370,000; AID 687016, 2013; E3 ubiquitin-protein ligase UHRF1 (Homo sapiens), Q96T88; inhibition, % at 4.4 µM; UHRF1 binding to methylated oligo; in the data active means inhibition above about 21%;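 further: UHRF1 SRA domain binding a hemimethylated CpG hairpin DNA probe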
MBD2 inh – inhibitors of MBD2 binding to methylated DNA, primary screen, biochemical, TR-FRET, DNA-binding domain, human | Methyl-CpG-binding domain protein 2 (Homo sapiens), Q9UBB5 | MBD2 binding to methylated oligonucleotide | inhibition, % at 4.4 µM | hit rate 0.31% among 370,000 | AID 686964, 2013; in the data active means inhibition above about 13%
Of the large screens only hits and unclear results are named; the others gave an inactive call. Rows were chosen to be rich in hits. Some 1.9% of all compounds tested hit in one or more screens of this group.

Oc1c(Cl)cc(CN2CCCCC2)c2cccnc12	Rin1 Abl inh 11.7 (no result: LEDGF integ inh, TDP2 inh, UHRF1 MBD2 ctr, MBD2 inh)
COc1c(C)cc(Br)cc1C(=O)Nc1ccccc1N1CCN(C(=O)c2ccccc2)CC1	UHRF1 MBD2 ctr 55
Cc1cc(N2CCC(C)CC2)nc2ccccc12	none (no result: Rin1 Abl inh)
CCOP(=O)(OCC)c1ccc2c(c1)C(=O)c1ccccc1-2	none (no result: Rin1 Abl inh)
CC1=C(C(=O)N(C)C)CC(CC(=O)NCCN2CCOCC2)C(=O)N1CCCN1CCCC1=O (configuration not stated)	UHRF1 MBD2 ctr 21.6
CCOc1ccc(N=CC2=C(O)CC(c3ccco3)CC2=O)cc1 (configuration not stated)	none
C=CCN(CC#Cc1ccccn1)Cc1ccc(OC)cc1OC	none (no result: Rin1 Abl inh)
CCC1=NN2C(=N)/C(=C\c3cccn3-c3ccc(C)cc3C)C(=O)N=C2S1	UHRF1 MBD2 ctr 30
N#Cc1nc(-c2ccccc2F)oc1NCCc1ccccc1	none
O=C(NNC(=O)c1cc(-c2ccccc2)nc2ccccc12)Nc1cccc(Cl)c1	UHRF1 MBD2 ctr 81
CCOC(=O)C1=C(C)N(C)C(=O)NC1c1c(C)nn(-c2ccc(C)cc2)c1Cl (configuration not stated)	UHRF1 MBD2 ctr 23
Cc1cc2oc(=O)cc(CN3CCCCC3)c2cc1C(C)C	none
O=C1C(Br)=C(c2ccccc2)C(c2ccccc2)=C1c1ccccc1	none (no result: LEDGF integ inh, TDP2 inh, UHRF1 MBD2 ctr, MBD2 inh)
CN1CCN(C2CN(Cc3cn(Cc4ccc(F)cc4)nn3)S(=O)(=O)C2)CC1 (configuration not stated)	UHRF1 MBD2 ctr 20.8 (no result: Rin1 Abl inh)
COc1cc(/C=N\NC(=O)Cn2nnc3ccccc32)cc(OC)c1OC	none
CC(=O)c1cccc(NC(=O)c2cnn3c(C)cc(C)nc23)c1	none (no result: Rin1 Abl inh)
N#Cc1c(-c2ccco2)ccn(Cc2cccc(F)c2)c1=O	UHRF1 MBD2 ctr 22.8
CCN(CC)c1ccc(/C=C(\C#N)C(N)=O)cc1	none
Cc1cc(C)n2cc(CSCc3ccco3)nc2n1	none
O=S1(=O)c2ccc(Br)cc2OC[C@H](Cc2ccccc2)N1Cc1cn(Cc2ccc(C(F)(F)F)cc2)nn1	none (no result: Rin1 Abl inh)
CN(Cc1cnccn1)C(=O)C1CCC(=O)N(CCc2ccc(Cl)cc2)C1 (configuration not stated)	none
COc1ccc(CN(C(=O)c2ccc(C)cc2)C2CCS(=O)(=O)C2)cc1 (configuration not stated)	none
COc1ccc(-c2cc(-c3nnc(SCC(=O)Nc4cccc(Cl)c4C)n3N)[nH]n2)cc1	none (no result: Rin1 Abl inh)
S=C(N/N=C/c1ccc2ncccc2c1)Nc1cccnc1	none
Oc1cc2c(cc1O)[C@H]1c3ccc(O)c(O)c3OC[C@@]1(O)C2	LEDGF integ inh 82.7, Rin1 Abl inh 31.4
CC(=O)Nc1sc2c(c1-c1nc(-c3ccccc3)cs1)CCN(C(C)C)C2	none (no result: Rin1 Abl inh)
CCOC(=O)C1CCCN(Cc2cc(=O)oc3cc(C)c(C(C)C)cc23)C1 (configuration not stated)	UHRF1 MBD2 ctr 26
Cc1cccc(NC(=O)COc2ccc3oc4c(c3c2)CCCC4)n1	UHRF1 MBD2 ctr 73
c1nc(NCC2CC2)c2cc(-c3ccc4c(c3)OCO4)ccc2n1	none (no result: Rin1 Abl inh)
C#CCOCCOCCOCCNc1nc(N2CCN(C(=O)CCCCCCCCCCNC(=O)[C@H](CCCCN)n3cc(CCO)nn3)CC2)nc(N2CCN(C(=O)CCCCCCCCCCNC(=O)[C@@H]([C@H](C)O)n3cc(C)nn3)CC2)n1	Rin1 Abl inh 9.6 (no result: LEDGF integ inh, TDP2 inh, UHRF1 MBD2 ctr, MBD2 inh)
COC(=O)c1oc2c(c1C)C(=O)CCC2	none
COC(=O)[C@H](CO)NS(=O)(=O)c1ccc(C)cc1	none
CSc1ccccc1NC(=O)CN(C)C(=O)CCc1c[nH]c2ccccc12	UHRF1 MBD2 ctr 21
COc1ccc(NCC(=O)Nc2cccc(S(=O)(=O)N3CCCC3)c2)cc1Cl	UHRF1 MBD2 ctr 26
COC(=O)c1ccc(N2NC(=O)/C(=C/c3ccc(-c4ccc(Cl)c(C(=O)O)c4)o3)C2=O)cc1	UHRF1 MBD2 ctr 39.4
Cc1occc1-c1nnc(SCC(=O)Nc2nc3ccccc3s2)o1	UHRF1 MBD2 ctr 23
CN1CCN(C(=O)CCN2C(=O)c3ccccc3S2(=O)=O)CC1	none
O=C(CCc1ccccc1)N[C@H]1[C@H](OCc2ccccc2)CCC[C@@]12C(=O)N(Cc1ccccc1)c1ccc(-c3ccccn3)cc12	none (no result: Rin1 Abl inh)
O=C(CN1c2cccc3cccc(c23)S1(=O)=O)Nc1ccccc1	UHRF1 MBD2 ctr 69
O=S(=O)(c1ccccc1F)n1c(CN2CCOCC2)nc2ccccc21	none (no result: Rin1 Abl inh)
O=C(CSc1nccc(=O)[nH]1)NCc1ccco1	UHRF1 MBD2 ctr 34
O=C(O)C1Nc2c(O)cc(Cl)c([N+](=O)[O-])c2C2C=CCC12 (configuration not stated)	LEDGF integ inh 71.8, Rin1 Abl inh 14.3, UHRF1 MBD2 ctr 92.5, MBD2 inh 63.4
O=C1CCCc2oc3c(c21)CCCC3	UHRF1 MBD2 ctr 23
CC(=O)OCCC(CC(C)C)NC(=O)[C@H](CC(C)C)NC(=O)OCc1ccccc1 (some centres not stated)	none (no result: Rin1 Abl inh)
CCCCNC(=O)OC1CCC12CCC(c1ccccc1)CC2 (configuration not stated)	none (no result: Rin1 Abl inh)
COc1ccc(NC(=O)Cn2c(=O)n(CC3CCCO3)c(=O)c3ccccc32)c(OC)c1 (configuration not stated)	UHRF1 MBD2 ctr 22
O=C(Nc1c(-c2ccccc2)nc2ncccn12)c1ccccc1	none (no result: Rin1 Abl inh)
C#CCOCCOCCOCCNc1nc(N2CCN(C(=O)[C@H](CCC(=O)O)n3cc([C@@H](N)CCCCN)nn3)CC2)nc(N2CCN(C(=O)[C@H](CCCCN)n3cc([C@@H](N)CC(N)=O)nn3)CC2)n1	UHRF1 MBD2 ctr 48
CCCCN(C)C(=O)CSc1nnc(-c2cc(OC)c(OC)c(OC)c2)o1	none (no result: Rin1 Abl inh)
CC[C@@H](CCCc1ccccc1OC)CCS(=O)(=O)C(C)(C)C	none (no result: Rin1 Abl inh)
CSc1ccccc1C(=O)Nc1cccc(C(C)O)c1 (configuration not stated)	UHRF1 MBD2 ctr 21
CCOC(=O)CC[C@H]1CC[C@]2(CCCN(S(=O)(=O)C3CCCCC3)C2)O1	UHRF1 MBD2 ctr 42 (no result: Rin1 Abl inh)
Cc1oc2c(CN(C)C)c(O)ccc2c(=O)c1-c1cscn1	TDP2 inh 37.6
O=[N+]([O-])c1cc(CN2CCCC2)c2cccnc2c1O	Rin1 Abl inh 52.4 (no result: LEDGF integ inh, TDP2 inh, UHRF1 MBD2 ctr, MBD2 inh)
CCC(C)NC(=O)c1ccccc1NC(=O)Nc1ccccc1 (configuration not stated)	UHRF1 MBD2 ctr 27
O=C(CCn1nnc2ccccc21)N1CCN(c2cccc(C(F)(F)F)c2)CC1	none (no result: Rin1 Abl inh)
CCCCCCCCN1C(=O)N2Cc3ccc(C)cc3C2CS1(=O)=O (configuration not stated)	none (no result: Rin1 Abl inh)
CCC(C)NC(=O)CCNS(=O)(=O)c1ccc(Br)cc1 (configuration not stated)	UHRF1 MBD2 ctr 31.7
CC1CCC2(CC1)CCN(CCCOC(=O)Nc1cccc(F)c1)C2=O (configuration not stated)	none (no result: Rin1 Abl inh)
